Laboratory results: PMC11756393 (Scientific Reports, 2025)

What follows are compounds tested on macrophages (human monocytes THP-1 differentiated) (assay: MTT cytotoxicity assay on macrophages). Settings: SI as a marker of toxicity.
Type: cell-based
In short: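 THP-1 monocytes were differentiated to macrophages and grown at 37 °C, 5% CO2 in RPMI 1640 with 10% FBS. Test compound added in triplicate; untreated wells and medium with 1% DMSO served as controls. After 72 h, MTT was added for 4 h, formazan dissolved in DMSO and absorbance read at 490 nm. CC50 by probit analysis, mean ± SD; SI = CC50/amastigote IC50.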

| Structure (SMILES) | Safety for mammalian macrophages judged by SI (in words) |
| --- | --- |
| COc1ccc(C2Oc3ccccc3C=C2[N+](=O)[O-])cc1 (stereo not drawn) [Compound 4d, 2-(4-methoxyphenyl)-3-nitro-2H-chromene] | highly safe |
| O=[N+]([O-])C1=Cc2ccccc2OC1c1cccc(OCc2ccc(Cl)cc2)c1 (stereo not drawn) [Compound 4n, 2-(3-((4-chlorobenzyl)oxy)phenyl)-3-nitro-2H-chromene] | highly safe |
| O=[N+]([O-])C1=Cc2ccccc2OC1c1cccc(OCc2ccc([N+](=O)[O-])cc2)c1 (stereo not drawn) [Compound 4o, 3-nitro-2-(3-((4-nitrobenzyl)oxy)phenyl)-2H-chromene] | highly safe |

Each compound was assayed on L. tropica promastigotes (assay: MTT assay on promastigotes). Settings: combination with MA, compared with MA monotherapy.
Type: cell-based, Leishmania tropica
In short: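 L. tropica promastigotes grown at 24 °C in RPMI 1640 with 10% FBS, seeded at 5 × 10^5 cells/ml and left overnight. Test compound then added in triplicate for 72 h. MTT for 4 h, formazan dissolved in DMSO, absorbance read at 490 nm. IC50 from nonlinear regression against untreated control. Meglumine antimonate combinations scored by combination index and isobologram additivity line.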

| Structure (SMILES) | Combined effect with meglumine antimonate on promastigotes (in words) |
| --- | --- |
| O=[N+]([O-])C1=Cc2ccccc2OC1c1cccc(OCc2ccc(Cl)cc2)c1 (stereo not drawn) [Compound 4n, 2-(3-((4-chlorobenzyl)oxy)phenyl)-3-nitro-2H-chromene] | most pronounced synergistic effects |
| Cc1ccc(COc2cccc(C3Oc4ccccc4C=C3[N+](=O)[O-])c2)cc1 (stereo not drawn) [Compound 4k, 2-(3-((4-methylbenzyl)oxy)phenyl)-3-nitro-2H-chromene] | most pronounced synergistic effects |
| O=[N+]([O-])C1=Cc2ccccc2OC1c1cccc(OCc2ccc([N+](=O)[O-])cc2)c1 (stereo not drawn) [Compound 4o, 3-nitro-2-(3-((4-nitrobenzyl)oxy)phenyl)-2H-chromene] | most pronounced synergistic effects |

Same assay, conditions: compound alone, compared with meglumine antimonate

| Structure (SMILES) | Inhibitory activity on promastigotes (in words) |
| --- | --- |
| O=[N+]([O-])C1=Cc2ccccc2OC1c1cccc(OCc2ccc(Cl)cc2)c1 (stereo not drawn) [Compound 4n, 2-(3-((4-chlorobenzyl)oxy)phenyl)-3-nitro-2H-chromene] | comparable to meglumine antimonate |
| Cc1ccc(COc2cccc(C3Oc4ccccc4C=C3[N+](=O)[O-])c2)cc1 (stereo not drawn) [Compound 4k, 2-(3-((4-methylbenzyl)oxy)phenyl)-3-nitro-2H-chromene] | comparable to meglumine antimonate |
| O=[N+]([O-])C1=Cc2ccccc2OC1c1cccc(OCc2ccc([N+](=O)[O-])cc2)c1 (stereo not drawn) [Compound 4o, 3-nitro-2-(3-((4-nitrobenzyl)oxy)phenyl)-2H-chromene] | comparable to meglumine antimonate |
